In data set [1] the target is T1, Human immunodeficiency virus type 1 integrase (Human immunodeficiency virus 1, UniProt Q7ZJM1).
Data set [2] deals with Human immunodeficiency virus 1. The experiment in a line: Antiviral activity against HIV-1 3B infected in human HeLa-CD4-LTR-beta-gal cells assessed as inhibition of viral replication by SpectraMax GEMINI-XS plate reader analysis. Particulars: Human immunodeficiency virus 1, 3B. Type of data set: functional, organism-based. The essentials: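 HeLa-CD4-LTR-β-gal cells kept in DMEM, 10% serum, 0.5 mg/mL G418; seeded 10000 cells/well the day before. Drug 3-fold serially diluted over six points on cells (top 50 μM), then fresh medium or concentrated HIV-1(IIIB) supernatant added.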

Data set [3] concerns the target Human immunodeficiency virus type 1 reverse transcriptase (Human immunodeficiency virus 1, UniProt Q72547). As to the kind of experiment: Inhibition of RNase H function of HIV1 reverse transcriptase using DNA/RNA hybrid as substrate by fluorescence spectrometer analysis.
A further data set concerns HeLa. The experiment in a line: Cytotoxicity against human HeLa-CD4-LTR-beta-gal cells after 24 hrs by ATPlite reagent based luminescence analysis. Type of data set: cell-based. On the technique in general: In ATP-based viability assays light output follows the ATP content of the culture.
Data set [4] can be described thus: Selectivity index, ratio of CC50 for human HeLa-CD4-LTR-beta-gal cells to EC50 for HIV-1 3B infected in human HeLa-CD4-LTR-beta-gal cells. Type of data set: toxicity. Particulars: read-out: Ratio CC50/EC50.
Data set [5] has as its target Human immunodeficiency virus type 1 reverse transcriptase (Human immunodeficiency virus 1) (UniProt Q72547). As to the kind of experiment: Inhibition of RNase H function of HIV1 reverse transcriptase using DNA/RNA hybrid as substrate at 10 uM by fluorescence spectrometer analysis. The essentials:
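RNase H activity of HIV-1 RT was measured with an RNA/DNA hybrid substrate at 250 nM final, with 150–800 ng RT, in 50 mM Tris-HCl pH 8.0, 60 mM KCl, 10 mM MgCl2 and 1% DMSO, against DMSO-only wells. Fluorescence (ex 485/em 520 nm) was read each minute over 10 min at 37 °C. Percent inhibition at 10 μM = 100(v0−vi)/v0 from initial rates, run in triplicate.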

Data set [6] deals with T1, Human immunodeficiency virus type 1 integrase. The source holds these as a separate data set.

Structures are written as SMILES.

T1 sequence (Q7ZJM1 whole entry): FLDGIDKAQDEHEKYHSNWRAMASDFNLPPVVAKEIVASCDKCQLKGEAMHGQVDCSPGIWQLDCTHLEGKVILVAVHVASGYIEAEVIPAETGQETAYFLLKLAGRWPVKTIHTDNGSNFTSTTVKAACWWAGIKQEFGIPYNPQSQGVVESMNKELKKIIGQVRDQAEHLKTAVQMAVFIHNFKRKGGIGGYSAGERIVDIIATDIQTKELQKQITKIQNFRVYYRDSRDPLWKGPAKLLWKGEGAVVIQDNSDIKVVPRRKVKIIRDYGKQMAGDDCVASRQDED

On to `O=C(O)/C(O)=C/C(=O)c1cn(Cc2ccc(Cl)cc2Cl)c2ccccc2c1=O`, for which the IC50 – broadly, the concentration at which inhibition is half-maximal – in data set [1] worked out at 2.3 µM; in data set [3], 44.7 µM. Moreover, the EC50 – broadly, the concentration that produces a half-maximal response – in data set [2] is greater than 50 µM.
On to `O=C(O)/C(O)=C/C(=O)c1cn(Cc2ccc(F)cc2F)c2ccccc2c1=O`, for which the IC50 was 0.01 µM in data set [1] and 35.9 µM in data set [3]. The CC50 (as a rule, the concentration that lowers cell viability or growth by half) in the data set on HeLa was greater than 50 µM. In data set [4], the selectivity ratio is greater than 3.6. Also, the EC50 in data set [2] stood at 13.8 µM.
Take `COc1ccc(Cn2cc(C(=O)/C=C(\O)C(=O)O)c(=O)c3ccccc32)cc1`: the results for the IC50 in data set [1], in data set [3] and in data set [6] were 0.51 µM, greater than 50 µM and 28 µM, respectively. In addition, the inhibition (in general, the relative decrease from the control value, in per cent) in data set [5] came to 45.8%. Moreover, the EC50 in data set [2] is greater than 50 µM.
With `O=C(O)/C(O)=C/C(=O)c1cn(Cc2cc(F)ccc2F)c2ccccc2c1=O`, the IC50 in data set [1] was 3.2 µM; in data set [3], greater than 50 µM. Further, the inhibition in data set [5] is 37%. The EC50 in data set [2] was greater than 50 µM.
In the case of `Cc1cc(C)cc(Cn2cc(C(=O)/C=C(\O)C(=O)O)c(=O)c3ccccc32)c1`, the figures for the half-inhibitory concentration (IC50) in data set [1] and in data set [3] were 0.05 µM and 37.8 µM, respectively. For the same compound, in data set [2], the EC50 was greater than 50 µM.
Take `O=C(O)/C(O)=C/C(=O)c1cn(Cc2ccccc2F)c2c(Cl)cccc2c1=O`: the IC50 in data set [1] is 0.13 µM; in data set [3] it was greater than 50 µM; in data set [6], 20.5 µM. Moreover, the inhibition in data set [5] turned out to be 45%. Also, the EC50 in data set [2] is greater than 50 µM.
For `O=C(O)/C(O)=C/C(=O)c1cn(Cc2ccccc2F)c2cc(Cl)ccc2c1=O`, the CC50 with HeLa was greater than 50 µM. Also, the selectivity ratio in data set [4] is greater than 2.9. Further, in data set [2], the EC50 was 17 µM. For the same compound, the IC50 in data set [3] came to 22.6 µM.
With `O=C(O)/C(O)=C/C(=O)c1cn(Cc2ccccc2F)c2ccccc2c1=O`, the IC50 in data set [1] was 0.016 µM; in data set [3], greater than 50 µM; in data set [6], 1.2 µM. The CC50 with HeLa was greater than 50 µM. For the same compound, in data set [5], the inhibition came out at 45.1%. The selectivity ratio in data set [4] was greater than 19.2. For the same compound, the EC50 in data set [2] was 2.6 µM.
On to `Cc1ccc(Cn2cc(C(=O)/C=C(\O)C(=O)O)c(=O)c3ccccc32)c(C)c1`, for which the IC50 in data set [1] was 7 µM; in data set [3] it was 19.6 µM. Further, the EC50 in data set [2] is greater than 50 µM.
As to `CCOC(=O)/C(O)=C/C(=O)c1cn(Cc2ccc(C)cc2C)c2ccccc2c1=O`, the IC50 was greater than 111 µM in data set [1] and greater than 50 µM in data set [3]. For the same compound, the inhibition in data set [5] is 33%. Also, in data set [2], the EC50 was greater than 50 µM.
As to `CCOC(=O)/C(O)=C/C(=O)c1cn(Cc2c(Cl)cccc2Cl)c2ccccc2c1=O`, the half-inhibitory concentration (IC50) in data set [1] is 32 µM; in data set [3] it was greater than 50 µM. Besides, in the data set on HeLa, the CC50 is greater than 50 µM. Further, the inhibition in data set [5] amounted to 55%. For the same compound, the selectivity ratio in data set [4] is greater than 1.7. Moreover, the EC50 in data set [2] came out at 30.2 µM.
For the compound `O=C(O)/C(O)=C/C(=O)c1cn(Cc2ccc([N+](=O)[O-])cc2)c2ccccc2c1=O`, the figures for the IC50 in data set [1], in data set [3] and in data set [6] were 0.64 µM, 47 µM and 27 µM, respectively. Also, the EC50 in data set [2] was greater than 50 µM.
As to `O=C(O)/C(O)=C/C(=O)c1cn(Cc2c(Cl)cccc2Cl)c2ccccc2c1=O`, the IC50 worked out at 0.27 µM in data set [1] and 10 µM in data set [3]. Further, the inhibition in data set [5] amounted to 86.3%. Besides, the EC50 in data set [2] was greater than 50 µM.
For the compound `COc1ccccc1Cn1cc(C(=O)/C=C(\O)C(=O)O)c(=O)c2ccccc21`, the IC50 in data set [1] was 0.038 µM; in data set [3], 16.3 µM; in data set [6], greater than 4.1 µM. This compound had a CC50 in the data set on HeLa greater than 50 µM. In addition, in data set [4], the selectivity ratio was greater than 5.4. For the same compound, in data set [2], the EC50 was determined as 9.3 µM.
`O=C(O)/C(O)=C/C(=O)c1cn(Cc2c(F)cccc2F)c2ccccc2c1=O` [RDS-1984]: the IC50 in data set [1] is 0.019 µM; in data set [3], 10.8 µM; in data set [6], 0.7 µM. This compound came in with a CC50 in the data set on HeLa greater than 50 µM. The selectivity ratio in data set [4] was greater than 6.2. Further, the EC50 in data set [2] worked out at 8.1 µM.
Consider `CCOC(=O)/C(O)=C/C(=O)c1cn(Cc2ccc(Cl)cc2Cl)c2ccccc2c1=O`, for which the results for the IC50 in data set [1] and in data set [3] were greater than 111 µM and greater than 50 µM, respectively. In addition, the inhibition in data set [5] was 51%. Further, in data set [2], the EC50 is greater than 50 µM.
Take `O=C(O)/C(O)=C/C(=O)c1cn(Cc2ccc(O)cc2)c2ccccc2c1=O`: the IC50 in data set [1] was 0.45 µM; in data set [3], 9.5 µM; in data set [6] it was greater than 37 µM. For the same compound, the EC50 in data set [2] is greater than 50 µM.
For `O=C(O)/C(O)=C/C(=O)c1cn(Cc2ccc(F)c(F)c2)c2ccccc2c1=O`, the IC50 in data set [1] is 0.11 µM; in data set [3] it was greater than 50 µM. In the data set with HeLa, the CC50 was greater than 50 µM. Further, the inhibition in data set [5] worked out at 44%. Further, the selectivity ratio in data set [4] was greater than 3.1. Moreover, the EC50 in data set [2] came to 16.2 µM.
Turning to `O=C(O)/C(O)=C/C(=O)c1cn(Cc2ccc(Cl)cc2)c2ccccc2c1=O`, the IC50 is 0.54 µM in data set [1], greater than 50 µM in data set [3] and 22 µM in data set [6]. This compound showed a CC50 in the data set on HeLa greater than 50 µM. Moreover, the inhibition in data set [5] was found to be 56.2%. Further, the selectivity ratio in data set [4] is greater than 57.5. For the same compound, the EC50 in data set [2] came to 0.87 µM.
Turning to `CCOC(=O)/C(O)=C/C(=O)c1cn(Cc2cccc(F)c2)c2ccccc2c1=O` [RDS-1624], the IC50 in data set [1] was 4.9 µM; in data set [6], greater than 12.3 µM. The same compound returned a 50% cytotoxic concentration (CC50) with HeLa greater than 50 µM. Moreover, the inhibition in data set [5] is -9.4%. In addition, the selectivity ratio in data set [4] is greater than 29.4. The EC50 in data set [2] was found to be 1.7 µM.
Turning to `O=C(O)/C(O)=C/C(=O)c1cn(Cc2cc(F)cc(F)c2)c2ccccc2c1=O`, the IC50 is 0.22 µM in data set [1] and greater than 50 µM in data set [3]. In data set [5], the inhibition is 30%. Also, the EC50 in data set [2] was greater than 50 µM.

The values above are taken from ChEMBL document CHEMBL3580569, “N-Substituted Quinolinonyl Diketo Acid Derivatives as HIV Integrase Strand Transfer Inhibitors and Their Activity against RNase H Function of Reverse Transcriptase” (J Med Chem, 2015).
